Laboratory results from ChEMBL document CHEMBL4715748, “Synthesis and biological investigation of new equatorial (β) stereoisomers of 3-aminotropane arylamides with atypical antipsychotic profile” (Bioorg Med Chem, 2016).

Columns and labels:
[1] = Half life in pooled human liver microsomes assessed as parent compound remaining at 2.5 uM measured up to 45 mins in presence of NADPH by LC-MS analysis; type: ADME, Microsome
Summary of the method: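 Compound at 2.5 μM (added from 100 μM stock in 50/50 acetonitrile/water) with 1 mg/mL pooled human liver microsomes and 250 μM NADPH in 0.1 M potassium phosphate pH 7.4 at 37 °C after 5-min preincubation. Sampled at 5, 10, 15, 30, 45 min into ice-cold acetonitrile with atropine internal standard; parent quantified by LC-MS (ESI+, [M+H]+); no-NADPH controls; half-time derived.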

[2] = Effect on body temperature in Swiss Albino mouse assessed as rectal body temperature at 10 mg/kg, ip measured after 120 mins by thermometer (reference value: 0.15 to 1.11 degreeC); type: organism-based; conditions: in vivo, 2 h
[3] = Effect on body temperature in Swiss Albino mouse assessed as rectal body temperature at 20 mg/kg, ip measured after 60 mins by thermometer (reference value: 0.33 to 0.61 degreeC); type: ADME, organism-based; conditions: in vivo, 1 h
[4] = molecular target: 5-hydroxytryptamine receptor 2A (Rattus norvegicus, UniProt P14842); test: Displacement of [3H]-ketanserin from rat cerebral cortex 5HT2A receptor measured after 20 mins by liquid scintillation counter method
Sequence of 5-hydroxytryptamine receptor 2A (P14842 whole entry): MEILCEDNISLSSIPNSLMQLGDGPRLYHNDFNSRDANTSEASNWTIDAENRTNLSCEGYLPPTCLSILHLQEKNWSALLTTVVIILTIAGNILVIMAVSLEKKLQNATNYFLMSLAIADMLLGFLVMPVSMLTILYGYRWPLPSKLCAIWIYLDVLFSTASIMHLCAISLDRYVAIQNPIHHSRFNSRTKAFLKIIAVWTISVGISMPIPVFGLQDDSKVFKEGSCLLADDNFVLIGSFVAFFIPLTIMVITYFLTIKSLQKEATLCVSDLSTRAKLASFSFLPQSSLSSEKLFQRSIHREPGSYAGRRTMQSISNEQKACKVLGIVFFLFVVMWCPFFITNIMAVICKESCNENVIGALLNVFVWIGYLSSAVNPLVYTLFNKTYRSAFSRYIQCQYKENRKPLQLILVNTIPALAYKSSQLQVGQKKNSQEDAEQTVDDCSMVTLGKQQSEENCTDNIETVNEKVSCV
Summary of the method: (§1)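 Competition binding in rat brain tissue membranes against D2, 5-HT1A and 5-HT2A sites; Ki reported as mean ± S.E.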

Mus musculus [5] = test: Effect on 8-OH-DPAT-induced hypothermia in Swiss albino mouse assessed as change in rectal body temperature at 20 mg/kg, ip pretreated with compound for 45 mins followed by 8-OH-DPAT challenge and measured after 60 min by thermometer (reference value: -0.66 to -0.5 degreeC); type: functional, organism-based; conditions: time 105.0 min
[6] = Effect on body temperature in Swiss Albino mouse assessed as rectal body temperature at 10 mg/kg, ip measured after 30 mins by thermometer (reference value: 0.16 to 0.33 degreeC); type: organism-based; conditions: in vivo, 0.5 h
[7] = Effect on body temperature in Swiss Albino mouse assessed as rectal body temperature at 20 mg/kg, ip measured after 90 mins by thermometer (reference value: 0.18 to 0.63 degreeC); type: ADME, organism-based; conditions: in vivo, 1.5 h
[8] = Effect on body temperature in Swiss Albino mouse assessed as rectal body temperature at 10 mg/kg, ip measured after 90 mins by thermometer (reference value: 0.18 to 0.63 degreeC); type: ADME, organism-based; conditions: in vivo, 1.5 h
[9] = Effect on body temperature in Swiss Albino mouse assessed as rectal body temperature at 20 mg/kg, ip measured after 120 mins by thermometer (reference value: 0.15 to 1.11 degreeC); type: ADME, organism-based; conditions: in vivo, 2 h
[10] = molecular target: T1, 5-hydroxytryptamine receptor 1A (Rattus norvegicus, UniProt P19327); test: Displacement of [3H]-8-OH-DPAT from rat cerebral cortex 5HT1A receptor measured after 15 mins by liquid scintillation counter method
T1 sequence (P19327 whole entry): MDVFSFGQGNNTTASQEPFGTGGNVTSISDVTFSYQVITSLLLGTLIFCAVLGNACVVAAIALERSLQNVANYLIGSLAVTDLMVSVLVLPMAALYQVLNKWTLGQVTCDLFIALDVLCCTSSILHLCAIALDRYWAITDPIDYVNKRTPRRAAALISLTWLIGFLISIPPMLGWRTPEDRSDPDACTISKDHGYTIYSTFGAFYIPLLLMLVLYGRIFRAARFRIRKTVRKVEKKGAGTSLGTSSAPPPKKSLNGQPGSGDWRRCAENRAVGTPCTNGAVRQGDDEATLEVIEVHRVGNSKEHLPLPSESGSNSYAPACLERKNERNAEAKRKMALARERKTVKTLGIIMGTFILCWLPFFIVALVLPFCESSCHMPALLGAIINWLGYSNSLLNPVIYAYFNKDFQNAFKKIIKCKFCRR

Mus musculus [11] = test: Antipsychotic activity Swiss Albino mouse assessed as inhibition of DOI-induced head twitching by measuring number of episodes at 2.5 mg/kg, ip administered 30 mins prior to DOI stimulation (reference value: 19.63 to 19.88); type: functional; conditions: 0.5 h
Summary of the method: (§2)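 Male Albino Swiss mice (24–28 g) were habituated to sawdust-lined cages 20 min before the first treatment. Compounds were suspended in 1% aqueous Tween 80 and given i.p. 30 min before (±)-DOI, 2.5 mg/kg i.p. in aqueous solution. Head twitches were counted blind over 20 min, n=8 per group, mean ± SEM, one-way ANOVA with Dunnett's test.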

Mus musculus [12] = test: Effect on 8-OH-DPAT-induced hypothermia in Swiss albino mouse assessed as change in rectal body temperature at 10 mg/kg, ip pretreated with compound for 45 mins followed by 8-OH-DPAT challenge and measured after 60 min by thermometer (reference value: -0.66 to -0.5 degreeC); type: functional, organism-based; conditions: time 105.0 min
[13] = Effect on 8-OH-DPAT-induced lower lip retraction in Wistar rat at 20 mg/kg, ip pretreated with compound for 45 mins followed by 8-OH-DPAT challenge and measured after 15 mins (reference value: 2.7 to 2.8); type: functional; conditions: time 60 min, 1 h
Mus musculus [14] = test: Antipsychotic activity Swiss Albino mouse assessed as inhibition of DOI-induced head twitching by measuring number of episodes at 10 mg/kg, ip administered 30 mins prior to DOI stimulation (reference value: 19.63 to 19.88); type: functional; conditions: 0.5 h; summary of the method: as §2
[15] = Effect on body temperature in Swiss Albino mouse assessed as rectal body temperature at 10 mg/kg, ip measured after 60 mins by thermometer (reference value: 0.33 to 0.61 degreeC); type: ADME, organism-based; conditions: in vivo, 1 h
[16] = molecular target: Dopamine D2 receptor and Serotonin 2a receptor (D2 and 5HT2a) (Rattus norvegicus) (UniProt P61169+P14842); test: Ratio of pKi for displacement of [3H]-ketanserin from rat cerebral cortex 5HT2A receptor measured after 20 mins by liquid scintillation counter method to pKi for displacement of [3H] Spiperone from rat striatum dopamine D2 receptor measured after 30 mins by liquid scintillation counter method
Sequence of Dopamine D2 receptor and Serotonin 2a receptor (D2 and 5HT2a) (Rattus norvegicus) (P14842 whole entry, looked up): as the sequence (P14842 whole entry) above
Sequence of Dopamine D2 receptor and Serotonin 2a receptor (D2 and 5HT2a) (Rattus norvegicus) (P61169 whole entry, looked up): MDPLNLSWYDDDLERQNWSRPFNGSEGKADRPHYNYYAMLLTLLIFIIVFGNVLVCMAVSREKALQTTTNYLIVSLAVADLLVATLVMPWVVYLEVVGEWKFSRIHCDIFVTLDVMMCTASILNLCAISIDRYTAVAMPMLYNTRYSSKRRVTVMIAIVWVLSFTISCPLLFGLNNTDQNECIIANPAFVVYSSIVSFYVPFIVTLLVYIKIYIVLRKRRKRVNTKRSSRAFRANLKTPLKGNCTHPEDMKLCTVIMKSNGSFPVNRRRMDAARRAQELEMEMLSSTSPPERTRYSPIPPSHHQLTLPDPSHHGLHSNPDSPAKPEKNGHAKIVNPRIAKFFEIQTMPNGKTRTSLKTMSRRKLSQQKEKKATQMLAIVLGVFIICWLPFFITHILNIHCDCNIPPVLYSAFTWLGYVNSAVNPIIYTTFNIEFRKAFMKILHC
Summary of the method: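 Ratio of pKi values, 5-HT2A over D2, computed from competition radioligand binding in rat brain tissue.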

Mus musculus [17] = test: Effect on 8-OH-DPAT-induced hypothermia in Swiss albino mouse assessed as change in rectal body temperature at 20 mg/kg, ip pretreated with compound for 45 mins followed by 8-OH-DPAT challenge and measured after 45 min by thermometer (reference value: -1.04 to -0.78 degreeC); type: functional, organism-based; conditions: time 90.0 min
[18] = Effect on body temperature in Swiss Albino mouse assessed as rectal body temperature at 20 mg/kg, ip measured after 30 mins by thermometer (reference value: 0.16 to 0.33 degreeC); type: ADME, organism-based; conditions: in vivo, 0.5 h
[19] = Effect on 8-OH-DPAT-induced lower lip retraction in Wistar rat at 10 mg/kg, ip pretreated with compound for 45 mins followed by 8-OH-DPAT challenge and measured after 15 mins (reference value: 2.7 to 2.8); type: functional; conditions: time 60 min, 1 h
Mus musculus [20] = test: Effect on 8-OH-DPAT-induced hypothermia in Swiss albino mouse assessed as change in rectal body temperature at 20 mg/kg, ip pretreated with compound for 45 mins followed by 8-OH-DPAT challenge and measured after 30 min by thermometer (reference value: -1.36 to -1.12 degreeC); type: functional, organism-based; conditions: time 75.0 min
Mus musculus [21] = test: Effect on 8-OH-DPAT-induced hypothermia in Swiss albino mouse assessed as change in rectal body temperature at 20 mg/kg, ip pretreated with compound for 45 mins followed by 8-OH-DPAT challenge and measured after 15 min by thermometer (reference value: -1.82 to -1.66 degreeC); type: functional, organism-based; conditions: time 60.0 min
Mus musculus [22] = test: Effect on 8-OH-DPAT-induced hypothermia in Swiss albino mouse assessed as change in rectal body temperature at 10 mg/kg, ip pretreated with compound for 45 mins followed by 8-OH-DPAT challenge and measured after 15 min by thermometer (reference value: -1.82 to -1.66 degreeC); type: functional, organism-based; conditions: time 60.0 min
Mus musculus [23] = test: Effect on 8-OH-DPAT-induced hypothermia in Swiss albino mouse assessed as change in rectal body temperature at 10 mg/kg, ip pretreated with compound for 45 mins followed by 8-OH-DPAT challenge and measured after 45 min by thermometer (reference value: -1.04 to -0.78 degreeC); type: functional, organism-based; conditions: time 90.0 min
Mus musculus [24] = test: Effect on 8-OH-DPAT-induced hypothermia in Swiss albino mouse assessed as change in rectal body temperature at 10 mg/kg, ip pretreated with compound for 45 mins followed by 8-OH-DPAT challenge and measured after 30 min by thermometer (reference value: -1.36 to -1.12 degreeC); type: functional, organism-based; conditions: time 75.0 min
D(2) dopamine receptor = D(2) dopamine receptor (Rattus norvegicus, UniProt P61169); test: Displacement of [3H] Spiperone from rat striatum dopamine D2 receptor measured after 30 mins by liquid scintillation counter method; summary of the method: as §1
Sequence of D(2) dopamine receptor (P61169 whole entry): as the sequence (P61169 whole entry, looked up) above

Mus musculus [25] = test: Antipsychotic activity Swiss Albino mouse assessed as inhibition of DOI-induced head twitching by measuring number of episodes at 5 mg/kg, ip administered 30 mins prior to DOI stimulation (reference value: 19.63 to 19.88); type: functional; conditions: 0.5 h; summary of the method: as §2
Mus musculus [26] = test: Inhibition of 8-OH-DPAT-induced hypothermia in Swiss albino mouse assessed as change in rectal body temperature at 0.3 mg/kg, sc pretreated with compound for 45 mins followed by 8-OH-DPAT challenge and measured after 15 min by thermometer (reference value: -1.8 degreeC); type: functional, organism-based; conditions: time 60.0 min
[27] = Effect on 8-OH-DPAT-induced lower lip retraction in Wistar rat at 0.2 mg/kg, sc pretreated with compound for 15 mins followed by 8-OH-DPAT challenge and measured after 15 mins (reference value: 2.7 to 2.8); conditions: time 30 min, 0.5 h
Mus musculus [28] = test: Inhibition of 8-OH-DPAT-induced hypothermia in Swiss albino mouse assessed as change in rectal body temperature at 0.3 mg/kg, sc pretreated with compound for 45 mins followed by 8-OH-DPAT challenge and measured after 60 min by thermometer (reference value: -1.3 degreeC); type: functional, organism-based; conditions: time 105.0 min
Mus musculus [29] = test: Inhibition of 8-OH-DPAT-induced hypothermia in Swiss albino mouse assessed as change in rectal body temperature at 0.3 mg/kg, sc pretreated with compound for 45 mins followed by 8-OH-DPAT challenge and measured after 45 min by thermometer (reference value: -1.3 degreeC); type: functional, organism-based; conditions: time 90.0 min
Mus musculus [30] = test: Inhibition of 8-OH-DPAT-induced hypothermia in Swiss albino mouse assessed as change in rectal body temperature at 0.3 mg/kg, sc pretreated with compound for 45 mins followed by 8-OH-DPAT challenge and measured after 30 min by thermometer (reference value: -1.7 degreeC); type: functional, organism-based; conditions: time 75.0 min
[31] = Effect on 8-OH-DPAT-induced lower lip retraction in Wistar rat at 0.1 mg/kg, sc pretreated with compound for 45 mins followed by 8-OH-DPAT challenge and measured after 15 mins (reference value: 2.7 to 2.8); type: functional; conditions: time 60 min, 1 h

Compound: COc1cccc(CN2C3CCC2CC(NC(=O)c2ccc4ccccc4c2)C3)c1 (configuration not stated)
- half-life at 2.5 µM [1]: 42.9 min
- deltaT [2]: 0.7 °C
- deltaT [3]: 0.57 °C
- Ki [4]: 0.663 µM
- deltaT (Mus musculus [5]): -0.97 °C
- deltaT [6]: -0.03 °C
- deltaT [7]: 0.81 °C
- deltaT [8]: 0.17 °C
- deltaT [9]: 1.26 °C
- Ki [10]: 0.213 µM
- Activity (Mus musculus [11]): 16.63
- deltaT (Mus musculus [12]): -0.6 °C
- Activity [13]: 2.5
- Activity (Mus musculus [14]): 9.88
- deltaT [15]: 0.03 °C
- Ratio pKi [16]: 0.81
- deltaT (Mus musculus [17]): -1.33 °C
- deltaT [18]: -0.1 °C
- Activity [19]: 2.4
- deltaT (Mus musculus [20]): -1.65 °C
- deltaT (Mus musculus [21]): -1.25 °C
- deltaT (Mus musculus [22]): -1.52 °C
- deltaT (Mus musculus [23]): -0.87 °C
- deltaT (Mus musculus [24]): -1.32 °C
- Ki (D(2) dopamine receptor): 0.0257 µM
- Activity (Mus musculus [25]): 14.25

Compound: COc1ccccc1N1CCN(CCN(C(=O)C2CCCCC2)c2ccccn2)CC1 [WAY-100,635]
- deltaT (Mus musculus [26]): -0.6 °C
- Activity [27]: 1.3
- deltaT (Mus musculus [28]): -0.2 °C
- deltaT (Mus musculus [29]): -0.5 °C
- deltaT (Mus musculus [30]): -0.8 °C
- Activity [31]: 1.4
